The results in this text go back to ChEMBL document CHEMBL4371040, “Triazolopyrimidine and triazolopyridine scaffolds as TDP2 inhibitors” (Bioorg Med Chem Lett, 2019).

SMILES strings stand for the structures.

Data set [1] is described as follows: Solubility of the compound in DMSO. The class given is physicochemical.
Data set [2] is described as follows: Solubility of the compound in pH 7.4 Tris HCl buffer. The class given is physicochemical.
The nature of data set [3]: Permeability of the compound at 10 uM after 5 hrs by PAMPA. Conditions: read-out: permeability. The class given is ADME. In outline:
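Parallel artificial membrane permeability assay reported as effective permeability Pe (10−6 cm/s). Pe > 1.5 is taken as high permeability.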
In general terms: In PAMPA a lipid-coated filter parts donor from acceptor wells.

The target in data set [4] is T1, Tyrosyl-DNA phosphodiesterase 2 (Homo sapiens, UniProt O95551).
T1 sequence (O95551 whole entry): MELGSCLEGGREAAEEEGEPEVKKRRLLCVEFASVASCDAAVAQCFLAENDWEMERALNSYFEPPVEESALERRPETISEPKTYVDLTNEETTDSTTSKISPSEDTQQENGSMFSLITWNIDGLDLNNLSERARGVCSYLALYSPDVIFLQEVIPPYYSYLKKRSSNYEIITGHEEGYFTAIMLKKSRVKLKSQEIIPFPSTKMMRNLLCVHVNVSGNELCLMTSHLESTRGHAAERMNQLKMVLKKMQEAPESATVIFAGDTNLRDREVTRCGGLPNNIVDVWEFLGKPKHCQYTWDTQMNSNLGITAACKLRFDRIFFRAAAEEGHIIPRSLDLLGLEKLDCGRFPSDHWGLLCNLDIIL
Briefly: Inhibition of recombinant human TDP2 using T5PNP as substrate preincubated for 10 mins followed by substrate addition and measured after 30 mins.

The subject of the next data set is HepG2. Briefly: Cytotoxicity against human HepG2 cells after 72 hrs by MTT assay. Particulars: hepg2, 72 h. The class given is cell-based. In outline:
(§1)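 Compounds tested at 50 μM and 100 μM to give CC50. Two independent experiments were run, each in triplicate.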
Background: Formazan colour is commonly taken as a measure of viable cells.

For the next data set, the system named is HeLa. Briefly: Cytotoxicity against human HeLa cells after 72 hrs by MTT assay. The class given is cell-based. In outline:
as §1

`O=C(Nc1nc2nc(-c3ccccc3)ccn2n1)c1cccc([N+](=O)[O-])c1`: the solubility entry in data set [1] and in data set [2] was “Soluble” in each case. Moreover, the Papp at 5 h, 10 µM in data set [3] was 0.16 ×10⁻⁶ cm/s.
On to `O=C(Nc1nc2nc(-c3ccccc3)ccn2n1)c1cccc(Br)c1`, for which, in data set [1], the solubility entry was “Insoluble”.
As for `N#Cc1cccc(C(=O)Nc2nc3nc(-c4ccccc4)ccn3n2)c1`, the solubility entry in data set [1] is listed as “Insoluble”.
For `O=C(Nc1nc2nc(-c3ccccc3)ccn2n1)c1ccccc1`, the solubility entry in data set [1] is “Insoluble”.
On to `NC1=CC(N)=C2C=CC(=O)N=C2C1=O`, for which the Papp at 5 h, 10 µM in data set [3] was determined as 0.095 ×10⁻⁶ cm/s. Also, the IC50 in data set [4] amounted to 1.7 µM.
Regarding `O=C(Nc1nc2cc(-c3ccccc3)ccn2n1)c1cccc(Cl)c1`, in data set [3], the Papp at 5 h, 10 µM worked out at 0.9 ×10⁻⁶ cm/s. Besides, the CC50 in the data set with HepG2 and with HeLa was greater than 100 µM throughout.
Regarding `O=C(Nc1nc2cc(-c3cccnc3)ccn2n1)c1cccc(Cl)c1`, the Papp at 5 h, 10 µM in data set [3] was 6.3 ×10⁻⁶ cm/s. Further, the CC50 with HepG2 and with HeLa was greater than 100 µM each time.
In the case of `O=C(Nc1nc2nc(-c3ccccc3)ccn2n1)c1cccc(C(F)(F)F)c1`, the solubility entry in data set [1] is “Insoluble”.
Same read-out and setting: under `O=C(Nc1nc2nc(-c3ccccc3)ccn2n1)c1ccc([N+](=O)[O-])cc1` stands “Insoluble”.
`O=C(Nc1nc2cc(-c3ccccc3)ccn2n1)c1cccc([N+](=O)[O-])c1`: the Papp at 5 h, 10 µM in data set [3] was 0.15 ×10⁻⁶ cm/s.

By IC50 is commonly meant the concentration needed to halve the response being measured. One may read the CC50 as the concentration giving 50% cytotoxicity.
